In ChEMBL document CHEMBL1955778, “Design and synthesis of novel 7-aminoquinazoline derivatives: antitumor and anticonvulsant activities” (Bioorg Med Chem Lett, 2012):
Calls of active or inactive are those of the source. The calls are words filed in the database; no cut-off is given here.

Experiments:
[1] = Growth inhibition of human Hs 578T cells at 10 uM relative to control; format: functional; settings: read-out: GI
In short: (§1)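 Each cell line in a 60-line human tumour panel exposed to one 10 μM concentration. Growth inhibition percentage computed as 100 minus the percentage activity relative to control.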

[2] = system: HL-60(TB); experiment: Growth inhibition of human HL-60(TB) cells at 10 uM relative to control; format: functional; settings: read-out: GI
In short: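 Single-dose screen at 10 μM across the 60-cell-line tumour panel. Percent growth inhibition = 100 minus percent growth activity relative to untreated control.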

[3] = system: SF-295; experiment: Growth inhibition of human SF295 cells at 10 uM relative to control; format: functional; settings: read-out: GI; in short: as §1
[4] = system: COLO 205; experiment: Growth inhibition of human COLO205 cells at 10 uM relative to control; format: functional, cell-based; in short: as §1
[5] = system: Mus musculus; experiment: Anticonvulsant activity in mouse assessed as protection against maximal electroshock-induced seizure at 1 mmol/kg, ip administered 30 min prior to maximal electroshock-challenge measured after 60 mins relative to control; format: functional
[6] = system: MDA-MB-435; experiment: Growth inhibition of human MDA-MB-435 cells at 10 uM relative to control; format: functional; settings: read-out: GI; in short: as §1
[7] = system: HOP-62; experiment: Growth inhibition of human HOP62 cells at 10 uM relative to control; format: functional; settings: read-out: GI; in short: as §1
[8] = system: SNB-19; experiment: Growth inhibition of human SNB19 cells at 10 uM relative to control; format: functional; settings: read-out: GI
In short: (§2)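 Single-dose screen across the 60-cell-line human tumor panel at 10 μM. Growth inhibition is reported as a percentage, taken as 100 minus the % growth relative to untreated control.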

[9] = system: OVCAR-4; experiment: Growth inhibition of human OVCAR4 cells at 10 uM relative to control; format: functional; settings: read-out: GI; in short: as §1
[10] = system: RXF 393; experiment: Growth inhibition of human RXF393 cells at 10 uM relative to control; format: functional; settings: read-out: GI; in short: as §1
[11] = system: OVCAR-5; experiment: Growth inhibition of human OVCAR5 cells at 10 uM relative to control; format: functional; settings: read-out: GI; in short: as §1
[12] = system: IGROV-1; experiment: Growth inhibition of human IGROV1 cells at 10 uM relative to control; format: functional; settings: read-out: GI; in short: as §1
[13] = system: OVCAR-8; experiment: Growth inhibition of human OVCAR8 cells at 10 uM relative to control; format: functional; settings: read-out: GI; in short: as §1
[14] = system: UACC-257; experiment: Growth inhibition of human UACC257 cells at 10 uM relative to control; format: functional; settings: read-out: GI; in short: as §2
[15] = system: A549; experiment: Growth inhibition of human A549 cells at 10 uM relative to control; format: functional; settings: read-out: GI; in short: as §1
[16] = system: NCI/ADR-RES; experiment: Growth inhibition of human NCI/ADR-RES cells at 10 uM relative to control; format: functional; settings: read-out: GI; in short: as §1
[17] = system: HT-29; experiment: Growth inhibition of human HT-29 cells at 10 uM relative to control; format: functional; settings: read-out: GI; in short: as §1
[18] = system: MDA-MB-231; experiment: Growth inhibition of human MDA-MB-231 cells at 10 uM relative to control; format: functional; settings: read-out: GI; in short: as §1
[19] = system: DU-145; experiment: Growth inhibition of human DU145 cells at 10 uM relative to control; format: functional; settings: read-out: GI; in short: as §1
[20] = system: SK-MEL-5; experiment: Growth inhibition of human SK-MEL-5 cells at 10 uM relative to control; format: functional; settings: read-out: GI; in short: as §1
[21] = system: NCI-H460; experiment: Growth inhibition of human NCI-H460 cells at 10 uM relative to control; format: functional; settings: read-out: GI; in short: as §1
[22] = Growth inhibition of human 786-O cells at 10 uM relative to control; format: functional; settings: 786-0, read-out: GI; in short: as §1
[23] = system: SNB-75; experiment: Growth inhibition of human SNB75 cells at 10 uM relative to control; format: functional; settings: read-out: GI; in short: as §2
[24] = system: SN12C; experiment: Growth inhibition of human SN12C cells at 10 uM relative to control; format: functional; settings: read-out: GI; in short: as §2
[25] = system: UO-31; experiment: Growth inhibition of human UO31 cells at 10 uM relative to control; format: functional; settings: read-out: GI; in short: as §2
[26] = system: CAKI-1; experiment: Growth inhibition of human CAKI-1 cells at 10 uM relative to control; format: functional; settings: read-out: GI; in short: as §1
[27] = system: Mus musculus; experiment: Anticonvulsant activity in mouse assessed as protection against strychnine-induced seizure at 1 mmol/kg, ip administered 30 min prior to strychnine-challenge measured after 60 mins relative to control; format: functional
[28] = system: Malme-3M; experiment: Growth inhibition of human MALME-3M cells at 10 uM relative to control; format: functional; settings: read-out: GI; in short: as §1

Cc1ccccc1-n1c(C)nc2cc(NC(=O)c3ccc(Cl)cc3)ccc2c1=O
inhibition of growth at 10 µM [1]: 17.9%
inhibition of growth at 10 µM [2]: 35.5%
inhibition of growth at 10 µM [3]: 40.3%
growth inhibition (GI) [4]: inactive
Activity [5]: 50%
inhibition of growth at 10 µM [6]: 56.4%
inhibition of growth at 10 µM [7]: 3%
inhibition of growth at 10 µM [8]: 24.2%
inhibition of growth at 10 µM [9]: 69.9%
inhibition of growth at 10 µM [10]: 23.2%
inhibition of growth at 10 µM [11]: 24.1%
inhibition of growth at 10 µM [12]: 21.4%
inhibition of growth at 10 µM [13]: 16%
inhibition of growth at 10 µM [14]: 40.3%
inhibition of growth at 10 µM [15]: 27.8%
inhibition of growth at 10 µM [16]: 17.6%
inhibition of growth at 10 µM [17]: 38.1%
inhibition of growth at 10 µM [18]: 42.7%
inhibition of growth at 10 µM [19]: 12.4%
inhibition of growth at 10 µM [20]: 99.1%
inhibition of growth at 10 µM [21]: 27.5%
inhibition of growth at 10 µM [22]: 32.4%
inhibition of growth at 10 µM [23]: 21.2%
inhibition of growth at 10 µM [24]: 32.4%
inhibition of growth at 10 µM [25]: 22.2%
inhibition of growth at 10 µM [26]: 41.2%
Activity [27]: 0%
inhibition of growth at 10 µM [28]: 56.5%
